Square brackets hold non-standard residues; d marks the D form. Peptide text beside a SMILES is read from it. * marks the point of attachment. sY = N[C@@H](Cc1ccc(OS(=O)(=O)O)cc1)C(=O)O; Boc = CC(C)(C)OC(=O)*

Ki data for 11 compounds are collected here from ChEMBL document CHEMBL1123849, “Synthesis and binding affinities of analogues of cholecystokinin-(30-33) as probes for central nervous system cholecystokinin receptors” (J Med Chem, 1987).

The assay addresses T1, Cholecystokinin receptor (Mus musculus, UniProt O08786+P56481).
T1 sequence (O08786 whole entry): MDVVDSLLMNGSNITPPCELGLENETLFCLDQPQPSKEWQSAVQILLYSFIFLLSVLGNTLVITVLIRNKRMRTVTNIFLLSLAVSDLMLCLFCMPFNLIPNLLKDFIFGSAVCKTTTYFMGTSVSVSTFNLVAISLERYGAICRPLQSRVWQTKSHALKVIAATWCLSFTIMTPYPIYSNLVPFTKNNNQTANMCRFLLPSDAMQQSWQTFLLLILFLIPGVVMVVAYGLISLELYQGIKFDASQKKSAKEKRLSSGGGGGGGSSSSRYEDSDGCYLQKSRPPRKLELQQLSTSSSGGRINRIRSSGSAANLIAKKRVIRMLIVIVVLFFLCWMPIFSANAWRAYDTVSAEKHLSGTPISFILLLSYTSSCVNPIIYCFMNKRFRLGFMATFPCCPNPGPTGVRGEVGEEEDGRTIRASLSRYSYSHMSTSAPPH
T1 sequence (P56481 whole entry): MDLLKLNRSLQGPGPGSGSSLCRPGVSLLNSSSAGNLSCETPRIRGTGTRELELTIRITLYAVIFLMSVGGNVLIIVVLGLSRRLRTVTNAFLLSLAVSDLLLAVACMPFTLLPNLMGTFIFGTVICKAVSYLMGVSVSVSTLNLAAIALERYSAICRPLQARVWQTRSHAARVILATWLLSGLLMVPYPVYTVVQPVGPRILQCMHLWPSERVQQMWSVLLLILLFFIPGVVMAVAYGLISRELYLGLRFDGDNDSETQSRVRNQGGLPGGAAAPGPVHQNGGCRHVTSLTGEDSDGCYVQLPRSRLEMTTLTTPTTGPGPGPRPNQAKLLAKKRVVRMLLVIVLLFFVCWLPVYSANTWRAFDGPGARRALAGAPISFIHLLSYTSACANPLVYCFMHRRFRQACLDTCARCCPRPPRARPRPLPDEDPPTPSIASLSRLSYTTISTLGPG
The experiment in a line: Displacement of [3H]pentagastrin from Cholecystokinin receptor of mouse cerebral cortex. It is filed as tissue-based. An outline of the steps: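 Radioligand was [3H]-Boc-β-alanyl-CCK-30-33 (pentagastrin), displaced from central CCK receptors in homogenized mouse cerebral cortex.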
Background: In a radioligand displacement assay an active substance lowers the binding of a labelled ligand.
Broadly, the Ki is a dissociation constant, usually derived from enzyme kinetics or from competition with a known ligand. Read a high Ki as weaker binding. On to `CC(C)(C)OC(=O)N[C@@H](Cc1c[nH]c2ccccc12)C(=O)NCCC(=O)NC(Cc1ccccc1)C(N)=O` (stereo partly specified), for which the Ki turned out to be 45000 nM.
Compound `CSCC[C@H](NC(=O)[C@H](Cc1c[nH]c2ccccc12)NC(=O)OC(C)(C)C)C(=O)N[C@@H](CC(=O)O)C(=O)N[C@@H](Cc1ccccc1)C(N)=O` registered a Ki of 1.8 nM.
Next, `CC(C)(C)OC(=O)N[C@@H](Cc1c[nH]c2ccccc12)C(=O)NCC(=O)N[C@@H](Cc1ccccc1)C(N)=O` (Boc-Trp-Gly-Phe-NH2): 11000 nM; `CC(C)(C)OC(=O)N[C@@H](Cc1c[nH]c2ccccc12)C(=O)NCC(=O)N[C@@H](CC(=O)O)C(=O)N[C@@H](Cc1ccccc1)C(N)=O` (Boc-WGDF-NH2): 1600 nM.
As for `CSCC[C@H](NC(=O)[C@H](Cc1c[nH]c2ccccc12)NC(=O)OC(C)(C)C)C(=O)NCC(=O)N[C@@H](Cc1ccccc1)C(N)=O` (Boc-WMGF-NH2), the figure is 24000 nM; as for `CSCC[C@H](N)C(=O)N[C@@H](CC(=O)O)C(=O)N[C@@H](Cc1ccccc1)C(N)=O` (H-Met-Asp-Phe-NH2), 100000 nM; as for `CSCC[C@H](NC(=O)[C@H](Cc1c[nH]c2ccccc12)NC(=O)CNC(=O)[C@H](CCSC)NC(=O)[C@@H](N)Cc1ccc(OS(=O)(=O)O)cc1)C(=O)N[C@@H](CC(=O)O)C(=O)N[C@@H](Cc1ccccc1)C(N)=O` (H-[sY]MGWMDF-NH2), 2 nM.
Next, `CSCC[C@H](NC(=O)[C@H](Cc1ccc(OS(=O)(=O)O)cc1)NC(=O)[C@@H](N)CC(=O)O)C(=O)NCC(=O)N[C@@H](Cc1c[nH]c2ccccc12)C(=O)N[C@@H](CCSC)C(=O)N[C@@H](CC(=O)O)C(=O)N[C@@H](Cc1ccccc1)C(N)=O` (stereo in doubt; 1) [SINCALIDE]: 3 nM; `CSCC[C@H](NC(=O)[C@H](Cc1ccc(OS(=O)(=O)O)cc1)NC(=O)[C@@H](N)CC(=O)O)C(=O)NCC(=O)N[C@@H](Cc1c[nH]c2ccccc12)C(=O)N[C@@H](CCSC)C(=O)N[C@@H](CC(=O)O)C(=O)N[C@@H](Cc1ccccc1)C(N)=O` (stereo in doubt; 2) [SINCALIDE]: 180 nM.
For the compound `CSCC[C@H](NC(=O)[C@H](Cc1c[nH]c2ccccc12)NC(=O)CCNC(=O)OC(C)(C)C)C(=O)N[C@@H](CC(=O)O)C(=O)N[C@@H](Cc1ccccc1)C(N)=O` [PENTAGASTRIN], the Ki was 0.6 nM.
As for `CSCC[C@H](NC(=O)[C@@H](N)Cc1c[nH]c2ccccc12)C(=O)N[C@@H](CC(=O)O)C(=O)N[C@@H](Cc1ccccc1)C(N)=O` [TETRAGASTRIN], the figure is 3 nM.
